Assay results: ChEMBL document CHEMBL1143872, “Design, synthesis, and preliminary evaluation of 4-(6-(3-nitroguanidino)hexanamido)pyrrolidine derivatives as potential iNOS inhibitors” (Bioorg Med Chem, 2008)

Biological target: T1, Nitric oxide synthase, inducible (Mus musculus, UniProt P29477)
T1 sequence (P29477 whole entry): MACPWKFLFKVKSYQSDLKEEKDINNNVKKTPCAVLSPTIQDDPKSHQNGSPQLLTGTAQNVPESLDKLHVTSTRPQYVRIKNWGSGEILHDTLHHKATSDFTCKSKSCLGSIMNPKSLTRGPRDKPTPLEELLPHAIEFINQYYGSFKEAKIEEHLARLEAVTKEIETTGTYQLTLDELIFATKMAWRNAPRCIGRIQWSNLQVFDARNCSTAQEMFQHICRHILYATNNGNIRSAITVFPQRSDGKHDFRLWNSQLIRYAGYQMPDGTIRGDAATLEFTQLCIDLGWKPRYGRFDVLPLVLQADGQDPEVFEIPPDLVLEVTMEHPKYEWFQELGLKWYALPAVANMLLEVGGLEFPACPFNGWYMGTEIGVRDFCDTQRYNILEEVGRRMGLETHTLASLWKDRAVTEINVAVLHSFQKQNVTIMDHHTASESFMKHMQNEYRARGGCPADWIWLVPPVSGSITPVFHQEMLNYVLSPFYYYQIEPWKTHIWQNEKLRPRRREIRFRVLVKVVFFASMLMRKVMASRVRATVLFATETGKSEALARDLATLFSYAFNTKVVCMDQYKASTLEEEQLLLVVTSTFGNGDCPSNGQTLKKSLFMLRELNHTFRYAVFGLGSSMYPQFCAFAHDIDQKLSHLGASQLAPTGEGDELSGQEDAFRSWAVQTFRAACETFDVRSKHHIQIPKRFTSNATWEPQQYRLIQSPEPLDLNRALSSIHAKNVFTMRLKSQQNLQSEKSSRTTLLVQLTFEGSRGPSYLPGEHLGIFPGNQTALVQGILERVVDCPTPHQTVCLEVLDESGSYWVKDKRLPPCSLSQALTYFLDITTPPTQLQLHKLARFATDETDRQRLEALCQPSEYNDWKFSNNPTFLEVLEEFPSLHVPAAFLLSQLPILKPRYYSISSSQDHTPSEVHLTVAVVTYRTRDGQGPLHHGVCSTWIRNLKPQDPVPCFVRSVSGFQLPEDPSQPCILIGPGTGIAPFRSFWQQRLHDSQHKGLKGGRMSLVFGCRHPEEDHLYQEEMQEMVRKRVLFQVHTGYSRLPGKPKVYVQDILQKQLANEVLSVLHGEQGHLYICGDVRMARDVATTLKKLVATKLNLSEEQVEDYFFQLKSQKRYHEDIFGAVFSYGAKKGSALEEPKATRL
Assay: Inhibition of inducible NOS mediated nitric oxide production in LPS-activated Kunming mouse macrophages
How it was run: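 Peritoneal exudate cells from female Kunming mice (18–22 g), elicited 2 d earlier by ip 3% starch (1 mL). Cells (10^6/well) precultured 4 h at 37 °C in DMEM with 5% FCS, then washed to keep the adherent macrophages (>95% by Giemsa). Stimulated with LPS 10 µg/mL plus graded compound for 20 h. Nitrite/nitrate measured after nitrate reductase conversion, read colorimetrically. Inhibition % calculated, IC50 read graphically. L-NNA positive control.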

SMILES | IC50 [µM]
N=C(NCCCCCC(=O)N[C@@H]1CN[C@H](C(=O)Nc2cc(Cl)cc(Cl)c2)C1)N[N+](=O)[O-] | 87.3
N=C(NCCCCCC(=O)N[C@@H]1CN[C@H](C(=O)NC2CCCCC2)C1)N[N+](=O)[O-] | 7.37
N=C(NCCCCCC(=O)N[C@@H]1CN[C@H](C(=O)Nc2ccccc2F)C1)N[N+](=O)[O-] | 13.1
N=C(NCCCCCC(=O)N[C@@H]1CN[C@H](C(=O)Nc2ccc(F)cc2)C1)N[N+](=O)[O-] | 87
Cc1ccc(NC(=O)[C@@H]2C[C@H](NC(=O)CCCCCNC(=N)N[N+](=O)[O-])CN2)cc1Cl | 2.5
N=C(NCCCCCC(=O)N[C@@H]1CN[C@H](C(=O)Nc2ccc(Cl)cc2)C1)N[N+](=O)[O-] | 80
N=C(NCCCCCC(=O)N[C@@H]1CN[C@H](C(=O)Nc2ccc(F)c(F)c2F)C1)N[N+](=O)[O-] | 36.2
N=C(NCCCCCC(=O)N[C@@H]1CN[C@H](C(=O)Nc2ccc(F)c(F)c2)C1)N[N+](=O)[O-] | 2.68
N=C(NCCCCCC(=O)N[C@@H]1CN[C@H](C(=O)Nc2ccccc2)C1)N[N+](=O)[O-] | 2.36
N=C(NCCCCCC(=O)N[C@@H]1CN[C@H](C(=O)Nc2cc(Cl)ccc2Cl)C1)N[N+](=O)[O-] | 105
N=C(NCCCCCC(=O)N[C@@H]1CN[C@H](C(=O)Nc2cccc([N+](=O)[O-])c2)C1)N[N+](=O)[O-] | 46
N=C(NCCCCCC(=O)N[C@@H]1CN[C@H](C(=O)Nc2ccc([N+](=O)[O-])cc2)C1)N[N+](=O)[O-] | 25
Cc1cccc(NC(=O)[C@@H]2C[C@H](NC(=O)CCCCCNC(=N)N[N+](=O)[O-])CN2)c1 | 120
Cc1ccccc1NC(=O)[C@@H]1C[C@H](NC(=O)CCCCCNC(=N)N[N+](=O)[O-])CN1 | 119
COc1ccc(NC(=O)[C@@H]2C[C@H](NC(=O)CCCCCNC(=N)N[N+](=O)[O-])CN2)cc1 | 26.7
N=C(NCCCCCC(=O)N[C@@H]1CN[C@H](C(=O)Nc2ccc(Cl)cc2Cl)C1)N[N+](=O)[O-] | 15.5
N=C(NCCCCCC(=O)N[C@@H]1CN[C@H](C(=O)Nc2ccccc2Cl)C1)N[N+](=O)[O-] | 108
N=C(NCCCCCC(=O)N[C@@H]1CN[C@H](C(=O)Nc2ccc(F)cc2F)C1)N[N+](=O)[O-] | 139
Cc1ccc(NC(=O)[C@@H]2C[C@H](NC(=O)CCCCCNC(=N)N[N+](=O)[O-])CN2)c(C)c1 | 120
N=C(NCCCCCC(=O)N[C@@H]1CN[C@H](C(=O)NCc2ccccc2)C1)N[N+](=O)[O-] | 43.5
N=C(NCCCCCC(=O)N[C@@H]1CN[C@H](C(=O)Nc2ccc(Br)cc2)C1)N[N+](=O)[O-] | 74.6
N=C(NCCCCCC(=O)N[C@@H]1CN[C@H](C(=O)Nc2cccc(Cl)c2)C1)N[N+](=O)[O-] | 13
Cc1ccc(NC(=O)[C@@H]2C[C@H](NC(=O)CCCCCNC(=N)N[N+](=O)[O-])CN2)cc1 | 123
N=C(NCCCCCC(=O)N[C@@H]1CN[C@H](C(=O)Nc2cc(F)cc(F)c2)C1)N[N+](=O)[O-] | 11.7
CCOc1ccc(NC(=O)[C@@H]2C[C@H](NC(=O)CCCCCNC(=N)N[N+](=O)[O-])CN2)cc1 | 162
N=C(NCCC[C@H](N)C(=O)O)N[N+](=O)[O-] [NITROARGININE] | 14.7
